Source: ChEMBL document CHEMBL1143786, “Constrained analogs of CB-1 antagonists: 1,5,6,7-Tetrahydro-4H-pyrrolo[3,2-c]pyridine-4-one derivatives” (Bioorg Med Chem Lett, 2007)

Columns and labels:
[1] = target: T1, Cannabinoid receptor 1 (Homo sapiens, UniProt P21554); experiment: Displacement of [3H]CP-55940 from human CB1 receptor expressed in HEK cells; type: cell-based, HEK293
Method in brief: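 Membranes from HEK 293 cells expressing human CB-1, suspended in ice-cold 50 mM Tris pH 7.4, 2.5 mM EDTA, 5 mM MgCl2, 0.1% fatty acid free BSA; 3.3 µg protein incubated with 0.3 nM [3H]CP 55940 and graded compound, 30 °C, 90 min with shaking, triplicate. Nonspecific binding defined with 10 µM WIN 55212-2; filtration through GF/C, scintillation counting; Ki via Cheng–Prusoff from nonlinear-regression IC50.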

[2] = Cmax in Wistar rat at 10 mg/kg, po; type: ADME, organism-based; parameters: dose 10 mg/kg, route oral; details: in vivo
Method in brief: (§1)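 Male Wistar rats, single oral dose of 10 mg/kg. Plasma exposure measured as Cmax and as AUC over 0–2 h.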

[3] = target: Cannabinoid receptor 2 (Homo sapiens, UniProt P34972); experiment: Displacement of [3H]CP-55940 from human CB2 receptor expressed in HEK cells; type: cell-based, HEK293
Method in brief: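 Membranes from HEK 293 cells expressing human CB-2, in ice-cold 50 mM Tris pH 7.4, 2.5 mM EDTA, 5 mM MgCl2, 0.1% fatty-acid-free BSA. 3.3 µg protein with 0.3 nM [3H]CP 55940 and varying competitor, triplicate, 30 °C for 90 min with shaking. Nonspecific binding with 10 µM WIN 55212-2. Filtration onto GF/C, scintillation counting; Ki from IC50 by Cheng–Prusoff.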

[4] = target: T1, Cannabinoid receptor 1; experiment: Antagonist activity at CB1 receptor; type: functional
[5] = test system: Rattus norvegicus; experiment: Reduction in body weight in genetically obese Zucker rat at 5 mg/kg, po qd; type: functional; parameters: scale not given: the % may be the effect or the level left
Method in brief: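 Zucker fa/fa rats, single-housed on grid floors, sham-dosed with vehicle for at least 5 days, then weight-matched on 2-day baseline. Daily oral dosing at 5 mg/kg, 2 mL/kg, in PEG/methanesulfonic acid (80:20) before the nocturnal feeding phase. Body weight recorded daily over 9 days; mean ± SEM, 9–10 rats/group.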

[6] = test system: Rattus norvegicus; experiment: Reduction in food intake in fasted-refed Wistar rat at 10 mg/kg, po after 4 hrs; type: functional; parameters: scale not given: the % may be the effect or the level left
Method in brief: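 Wistar rats fasted overnight (18 h), then given vehicle or compound orally at 10 mg/kg as a suspension in 30% cyclodextrin, 2 mL/kg, 1 h before re-feeding. Cumulative food intake from pre-weighed jars at 30, 60, 90, 180 and 240 min.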

[7] = AUC ( 0 to 2 hrs) in Wistar rat at 10 mg/kg, po; type: ADME, organism-based; parameters: time < 2 hr, dose 10 mg/kg, route oral; details: plasma; method in brief: as §1

Sequence of Cannabinoid receptor 2 (P34972 whole entry): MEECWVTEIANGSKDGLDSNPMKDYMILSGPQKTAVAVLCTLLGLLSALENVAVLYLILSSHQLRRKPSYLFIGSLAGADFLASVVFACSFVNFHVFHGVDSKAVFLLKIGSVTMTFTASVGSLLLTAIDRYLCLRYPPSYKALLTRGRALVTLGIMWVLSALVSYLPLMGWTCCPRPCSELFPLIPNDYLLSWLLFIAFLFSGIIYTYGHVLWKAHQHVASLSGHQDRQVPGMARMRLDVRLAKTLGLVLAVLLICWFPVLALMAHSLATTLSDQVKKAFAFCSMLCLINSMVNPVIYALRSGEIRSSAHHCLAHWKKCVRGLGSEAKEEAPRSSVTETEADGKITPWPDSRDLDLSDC
T1 sequence (P21554 whole entry): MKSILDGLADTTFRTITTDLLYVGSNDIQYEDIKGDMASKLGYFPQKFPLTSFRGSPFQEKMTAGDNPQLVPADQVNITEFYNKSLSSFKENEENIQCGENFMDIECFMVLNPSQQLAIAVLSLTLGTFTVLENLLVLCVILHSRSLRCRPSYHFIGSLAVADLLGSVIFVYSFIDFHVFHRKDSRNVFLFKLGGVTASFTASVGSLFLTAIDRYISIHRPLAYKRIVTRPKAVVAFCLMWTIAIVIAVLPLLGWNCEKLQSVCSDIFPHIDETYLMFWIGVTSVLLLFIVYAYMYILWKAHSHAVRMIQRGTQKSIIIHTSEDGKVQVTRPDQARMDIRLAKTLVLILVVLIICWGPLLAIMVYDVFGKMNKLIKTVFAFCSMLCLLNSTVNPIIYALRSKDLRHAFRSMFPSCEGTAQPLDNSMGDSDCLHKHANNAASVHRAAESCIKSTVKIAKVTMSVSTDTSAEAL

| Structure (SMILES) | Ki [1] [nM] | IC50 [1] [nM] | other results |
| --- | --- | --- | --- |
| CSc1ccc(-c2c(C)c3c(n2-c2ccc(Cl)cc2Cl)CCN(C2CCCCC2)C3=O)cc1 | > 2500 |  |  |
| Cc1c2c(n(-c3ccc(Cl)cc3Cl)c1-c1ccc(C(=O)O)cc1)CCN(C1CCCCC1)C2=O | > 2500 |  |  |
| Cc1c2c(n(-c3ccc(Cl)cc3Cl)c1-c1cccnc1)CCN(C1CCCCC1)C2=O | 390 |  |  |
| Cc1c2c(n(-c3ccc(Cl)cc3Cl)c1-c1ccc(Cl)cc1)CCN(C1CCCCC1)C2=O | 7.5 |  | Cmax [2]: < 50 nM; Ki [3]: 8300 nM; Kb [4]: 6.5 nM |
| Cc1c2c(n(-c3ccccc3Cl)c1-c1ccc(Cl)cc1)CCN(N1CCCCC1)C2=O | 3.5 |  | Ki [3]: 1100 nM |
| Cc1c2c(n(-c3ccc(Cl)cc3Cl)c1-c1ccccc1)CCN(C1CCCCC1)C2=O |  | 16 |  |
| Cc1c2c(n(-c3ccc(Cl)cc3Cl)c1-c1cc3ccccc3s1)CCN(C1CCCCC1)C2=O |  | 23 |  |
| Cc1c2c(n(-c3ccc(Cl)cc3Cl)c1-c1ccc(Cl)cc1)CCN(N1CCCCC1)C2=O | 2.2 |  | Ki [3]: 1300 nM; Kb [4]: 12 nM |
| COc1ccc(-c2c(C)c3c(n2-c2ccc(Cl)cc2Cl)CCN(C2CCCCC2)C3=O)cc1OC | 5.5 |  |  |
| Cc1c2c(n(-c3ccc(Cl)cc3Cl)c1-c1ccc3c(c1)OCO3)CCN(C1CCCCC1)C2=O |  | 12 |  |
| COc1ccc(-c2c(C)c3c(n2-c2ccc(Cl)cc2Cl)CCN(C2CCCCC2)C3=O)cc1 | 7.9 |  |  |
| C=Cc1ccc(-c2c(C)c3c(n2-c2ccc(Cl)cc2Cl)CCN(C2CCCCC2)C3=O)cc1 | 9.8 |  |  |
| Cc1c2c(n(-c3ccc(Cl)cc3Cl)c1-c1cccs1)CCN(C1CCCCC1)C2=O |  | 19 |  |
| Cc1c2c(n(-c3ccc(Cl)cc3Cl)c1-c1cccc(C(F)(F)F)c1)CCN(C1CCCCC1)C2=O |  | 67 |  |
| Cc1c2c(n(-c3ccc(Cl)cc3)c1-c1ccc(Cl)cc1)CCN(C1CCCCC1)C2=O | > 2500 |  |  |
| COc1ccc(-c2c(C)c3c(n2-c2ccccc2C)CCN(C2CCCCC2)C3=O)cc1 |  | 22 |  |
| Cc1c2c(n(-c3ccc(Cl)cc3Cl)c1-c1cccc(N)c1)CCN(C1CCCCC1)C2=O | 450 |  |  |
| Cc1cn(-c2ccc(Cl)cc2Cl)c2c1C(=O)N(C1CCCCC1)CC2 | 240 |  |  |

| Structure (SMILES) | Ki [1] [nM] | IC50 [1] [nM] | other results |
| --- | --- | --- | --- |
| Cc1c2c(n(-c3ccc(Cl)cc3Cl)c1-c1ccsc1)CCN(C1CCCCC1)C2=O |  | 37 |  |
| Cc1ccccc1-n1c2c(c(C)c1-c1ccc(F)cc1)C(=O)N(C1CCCCC1)CC2 |  | 40 |  |
| COc1ccc(-c2c(C)c3c(n2-c2ccccc2Cl)CCN(N2CCCCC2)C3=O)cc1 | 20 |  | Cmax [2]: 620 nM; Activity [5]: -3%; Activity [6]: 36%; Ki [3]: 850 nM; AUC(0-t) at 2 h [7]: 0.58 µM·h |
| Cc1c2c(n(-c3ccc(Cl)cc3Cl)c1-c1ccc(F)cc1)CCN(C1CCCCC1)C2=O | 6 |  |  |
| Cc1c2c(n(-c3ccc(Cl)cc3Cl)c1-c1ccco1)CCN(C1CCCCC1)C2=O |  | 20 |  |
| Cc1c(C(=O)NN2CCCCC2)nn(-c2ccc(Cl)cc2Cl)c1-c1ccc(Cl)cc1 [RIMONABANT] |  |  | Activity [5]: -5.6% |
| COc1cccc(-c2c(C)c3c(n2-c2ccc(Cl)cc2Cl)CCN(C2CCCCC2)C3=O)c1 |  | 6.8 |  |
| Cc1c2c(n(-c3ccccc3Cl)c1-c1ccc(Cl)cc1)CCN(C1CCCCC1)C2=O | 2.8 |  |  |
| Cc1c2c(n(-c3ccc(Cl)cc3Cl)c1-c1ccc(C(F)(F)F)cc1)CCN(C1CCCCC1)C2=O | 4.1 |  |  |
| Cc1ccc(-c2c(C)c3c(n2-c2ccc(Cl)cc2Cl)CCN(C2CCCCC2)C3=O)cc1 | 10 |  |  |
| COc1ccc(-c2c(C)c3c(n2-c2ccccc2Cl)CCN(C2CCCCC2)C3=O)cc1 | 7.5 |  |  |
| Cc1c2c(n(-c3c(Cl)cccc3Cl)c1-c1ccc(Cl)cc1)CCN(C1CCCCC1)C2=O | 200 |  |  |
| COc1ccc(-c2c(C)c3c(n2-c2ccccc2C)CCN(N2CCCCC2)C3=O)cc1 | 74 |  |  |
| Cc1c2c(n(-c3ccc(Cl)cc3)c1-c1ccc(Cl)cc1Cl)CCN(C1CCCCC1)C2=O | > 2500 |  |  |
| Cc1c2c(n(-c3ccc(Cl)cc3Cl)c1-c1ccc(N)cc1)CCN(C1CCCCC1)C2=O | 920 |  |  |
| Cc1ccccc1-n1c2c(c(C)c1-c1ccc(C(F)(F)F)cc1)C(=O)N(C1CCCCC1)CC2 |  | 9.3 |  |
| Cc1cccc(-c2c(C)c3c(n2-c2ccc(Cl)cc2Cl)CCN(C2CCCCC2)C3=O)c1 |  | 17 |  |
